Source: ChEMBL document CHEMBL1122366, “Potential antiatherosclerotic agents. 3. Substituted benzoic and non benzoic acid analogues of cetaben” (1983)
Where “and” joins values, the source holds several entries; their conditions need not be identical. Equal entries are not always repeated.

Key:
[1] = tested on: Rattus norvegicus; test: In vivo triglyceride lowering activity when dosed as 0.01 % of the diet; assay type: functional
Method in brief: (§1)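 Normal rats were dosed in the diet. Serum sterol and triglyceride levels were measured and expressed as the mean percent of control values. Significance versus control was reported at p < 0.05, 0.01 and 0.001.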

[2] = tested on: Rattus norvegicus; test: In vivo sterol lowering activity when dosed as 0.03 % of the diet; assay type: functional; method in brief: as §1
[3] = tested on: Rattus norvegicus; test: In vivo sterol lowering activity at dose of 0.10 % of the diet; assay type: functional; method in brief: as §1
[4] = target: T1, Sterol O-acyltransferase 1 (Rattus norvegicus) (UniProt O70536); test: In vitro inhibition of acyl coenzyme A:cholesterol acyltransferase; design: concentration or dose not given beside the values; details: concentration not given here
T1 sequence (whole entry): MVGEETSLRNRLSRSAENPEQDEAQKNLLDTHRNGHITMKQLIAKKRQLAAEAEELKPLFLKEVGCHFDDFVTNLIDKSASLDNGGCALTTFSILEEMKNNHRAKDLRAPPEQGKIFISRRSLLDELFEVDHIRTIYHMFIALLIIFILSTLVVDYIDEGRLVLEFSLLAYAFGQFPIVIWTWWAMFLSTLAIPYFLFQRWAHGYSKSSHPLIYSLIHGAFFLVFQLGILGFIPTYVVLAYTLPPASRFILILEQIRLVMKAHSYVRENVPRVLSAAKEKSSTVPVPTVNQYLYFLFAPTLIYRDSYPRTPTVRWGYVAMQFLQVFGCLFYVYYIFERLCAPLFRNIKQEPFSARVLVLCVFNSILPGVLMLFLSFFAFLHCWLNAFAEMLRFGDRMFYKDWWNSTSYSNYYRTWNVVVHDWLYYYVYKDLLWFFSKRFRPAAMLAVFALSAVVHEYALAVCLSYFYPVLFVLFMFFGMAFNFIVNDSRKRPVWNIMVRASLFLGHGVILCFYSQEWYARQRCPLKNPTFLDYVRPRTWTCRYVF
Method in brief: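 Enzyme fatty acyl-CoA:cholesterol acyltransferase (ACAT), assayed in vitro at a single drug concentration of 5.2 μg/mL. The value is the mean percent inhibition of enzyme activity.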

[5] = tested on: Rattus norvegicus; test: In vivo sterol lowering activity when dosed as 0.01 % of the diet; assay type: functional; method in brief: as §1
[6] = tested on: Rattus norvegicus; test: In vivo triglyceride lowering activity dosed at 0.10 % of the diet.; assay type: functional; method in brief: as §1
[7] = tested on: Rattus norvegicus; test: In vivo triglyceride lowering activity when dosed at 0.03 % of the diet; assay type: functional; method in brief: as §1

Structure (SMILES) | inhibition [4] [%] | serum triglyceride level, percent of control [1] | serum sterol level, percent of control [2] | serum sterol level, percent of control [3] | serum sterol level, % of control [5] | serum triglyceride, percent of control [6] | serum triglyceride level, percent of control [7] | Diet [7] [%]
CCCCCCCCCCCCCCCCNc1ccc(C(=O)C(C#N)C(=O)OCC)cc1 (stereo not drawn) | < 40 | 83% | 100% | 100% | 115% | 105% | 90% | 
CCCCCCCCCCCCCCCCNc1ccc(C(=O)NCC(O)CO)cc1 (stereo not drawn) | < 61 | 114% | 88% | <72% | 99% | <48% | <73% | 
CCCCCCCCCCCCCCCCNc1ccc(C(=O)OC2CCCCO2)cc1 (stereo not drawn) | 0 | 108% | <76% | <74% | 91% | <54% |  | 98
CCCCCCCCCCCCCCCCNc1cc(C(=O)[O-])cc(C(=O)[O-])c1.[Na+].[Na+] | 0 | 96% | 99% | 90% | 92% | 103% | 115% | 
CCCCCCCCCCCCCCCCNc1ccc(C(=O)CC#N)cc1 | < 22 | 132% | 104% | 115% | 107% | 130% | 140% | 
CCCCCCCCCCCCCCCCNc1ccc(C(=O)O)c(C)c1 | 38 | 112% | 100% | 103% | 101% | 105% | 121% | 
CCCCCCCCCCCCCCCCNc1ccc(CC(=O)O)cc1 |  | 76% | 87% | 87% | 93% | <63% | 81% | 
Br.CCCCCCCCCCCCCCCCNc1ccc(COC(C)=O)cc1 |  | 79% | 92% | <85% | 93% | 114% | 135% | 
CCCCCCCCCCCCCCCCNc1ccc(C(=O)O)cc1Br |  | 95% and 104% | 100% and 99% | 93% and 97% | 92% and 101% | 91% and 100% | 96% and 99% | 
CCCCCCCCCCCCCCCCCN(C)c1ccc(C(=O)O)cc1 |  | 98% | 98% | 98% | 97% | 109% | 134% | 

The next lines start with results.

inhibition [4] [%] | Structure (SMILES) | serum triglyceride level, percent of control [1] | serum sterol level, percent of control [2] | serum sterol level, percent of control [3] | serum sterol level, % of control [5] | serum triglyceride, percent of control [6] | serum triglyceride level, percent of control [7] | Diet [7] [%]
17 | CCCCCCCCCCCCCCCCNc1ccc(C(=O)OCCO)cc1 | <75% | 92% | <83% | 106% | <52% | <65% | 
16 | CCCCCCCCCCCCCCCCNc1ccc(C(=O)NCC(=O)OCC)cc1 | 78% | 96% | 92% | 92% | <69% | 74% | 
6 | CCCCCCCCCCCCCCCCNc1ccc(C(=O)O)c(OCCCCCCCCCCCCCCCC)c1 | 126% | 99% | 95% | 90% | 84% | 82% | 
20 | CCCCCCCCCCCCCCCCNc1ccc(C(=O)CO)cc1 | 89% | 97% | <85% | 103% | <71% | 75% | 
49 | CCCCCCCCCCCCCCCCNc1ccc(C(=O)NCCC(=O)O)cc1 | 99% | 93% | <86% | <90% | <55% | 78% | 
< 43 | CCCCCCCCCCCCCCCCNc1ccc(C(=O)CC(=O)C(=O)OC)cc1 | 101% | 96% | 85% | 92% | 81% | 77% | 
< 21 | CCCCCCCCCCCCCCCCNc1ncc(C(=O)O)cn1 | 89% | 108% | 114% | 108% | 93% | 94% | 
0 | CCCCCCCCCCCCCCCCNc1ccc(C2=NCCO2)cc1 | 103% | 100% | 86% | 100% | 76% | 94% | 
14 | CCCCCCCCCCCCCCCCNc1ccc(C(=O)OCCCO)cc1 | <67% | <82% | <68% | 94% | <46% | <74% | 
12 | CCCCCCCCCCCCCCCCN(CC(=O)OCC)c1ccc(C(=O)OC)cc1 | 113% | 100% | 104% | 106% | 104% | 97% | 
9 | CCCCCCCCCCCCCCCCN(C=O)c1ccc(C(=O)OCC)cc1 | 102% | 117% | 96% | 101% | 75% | 90% | 
6 | CCCCCCCCCCCCCCCCNc1ccc(C(=O)C[S+](C)[O-])cc1 (stereo not drawn) | <64% | 95% |  | 95% |  | <55% | 
